Experimental data as given in ChEMBL document CHEMBL1155459, “On-bead screening of a combinatorial fumaric acid derived peptide library yields antiplasmodial cysteine protease inhibitors with unusual peptide sequences” (J Med Chem, 2009).
Peptide text beside a SMILES is read from it.

Columns and labels:
[1] = Inhibition of Plasmodium falciparum falcipain-2 after 12 hrs by fluorescence spectroscopy-based on-bead assay; design: concentration or dose not given beside the values; conditions: concentration not given here
Summary of the method: (§1)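 Library members on resin (PEGA, theoretical loading 0.40 mmol/g; added as DMSO suspension, 0.64 mM final inhibitor) preincubated with enzyme 12 h, then Cbz-Phe-Arg-AMC 40 μM added; AMC release followed by fluorescence (ex 380/em 460 nm). Kinetics compared with inhibitor-free amino-PEGA resin.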

[2] = target: Rhodesain (Trypanosoma brucei rhodesiense) (UniProt Q95PM0); assay: Inhibition of Trypanosoma brucei rhodesiense rhodesain after 12 hrs by fluorescence spectroscopy-based on-bead assay; design: concentration or dose not given beside the values; conditions: concentration not given here; summary of the method: as §1
Chain of Rhodesain (Trypanosoma brucei rhodesiense) (Q95PM0 1-450): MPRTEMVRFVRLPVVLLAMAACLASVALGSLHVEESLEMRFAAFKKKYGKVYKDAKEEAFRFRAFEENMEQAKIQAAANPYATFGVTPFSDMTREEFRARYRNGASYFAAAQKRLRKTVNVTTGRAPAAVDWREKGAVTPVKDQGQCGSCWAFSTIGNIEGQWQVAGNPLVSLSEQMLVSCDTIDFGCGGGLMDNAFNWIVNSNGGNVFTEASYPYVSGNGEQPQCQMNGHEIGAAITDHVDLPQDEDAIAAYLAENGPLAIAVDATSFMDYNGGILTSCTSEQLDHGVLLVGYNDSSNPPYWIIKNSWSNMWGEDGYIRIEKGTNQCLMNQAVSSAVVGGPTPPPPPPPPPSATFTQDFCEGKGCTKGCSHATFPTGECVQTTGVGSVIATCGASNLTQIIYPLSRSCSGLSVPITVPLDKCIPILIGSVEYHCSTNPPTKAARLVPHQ

Compound	inhibition [1] [%]	inhibition [2] [%]
CC(=O)NC[C@H](NC(=O)/C=C/C(=O)N[C@@H](C)C(=O)NCC(=O)N[C@@H](Cc1ccccc1)C(=O)O)C(=O)N[C@@H](CC(C)C)C(=O)N[C@H](C(=O)N[C@H](C(N)=O)C(C)C)C(C)C (HELM PEPTIDE1{[C[C@H](NC(=O)/C=C/C(=O)[*:2])C(=O)NCC(=O)N[C@@H](Cc1ccccc1)C(=O)O].[O=C([C@H](CN[*:3])N[*:1])[*:2]].L.V.V.[am]}|PEPTIDE2{[ac]}$PEPTIDE1,PEPTIDE2,2:R3-1:R2$$$V2.0)	35	60
CC(=O)NC[C@H](NC(=O)/C=C/C(=O)N[C@@H](C)C(=O)NCC(=O)N[C@@H](Cc1ccccc1)C(=O)O)C(=O)N[C@H](C(=O)N[C@@H](C)C(=O)N[C@H](C(N)=O)C(C)C)c1ccccc1 (HELM PEPTIDE1{[C[C@H](NC(=O)/C=C/C(=O)[*:2])C(=O)NCC(=O)N[C@@H](Cc1ccccc1)C(=O)O].[O=C([C@H](CN[*:3])N[*:1])[*:2]].[Phg].A.V.[am]}|PEPTIDE2{[ac]}$PEPTIDE1,PEPTIDE2,2:R3-1:R2$$$V2.0)	35	34
CC(=O)NC[C@H](NC(=O)/C=C/C(=O)N[C@@H](C)C(=O)NCC(=O)N[C@@H](Cc1ccccc1)C(=O)O)C(=O)N[C@H](C(=O)N[C@@H](CC(C)C)C(=O)N[C@H](C(N)=O)C(C)C)c1ccccc1 (HELM PEPTIDE1{[C[C@H](NC(=O)/C=C/C(=O)[*:2])C(=O)NCC(=O)N[C@@H](Cc1ccccc1)C(=O)O].[O=C([C@H](CN[*:3])N[*:1])[*:2]].[Phg].L.V.[am]}|PEPTIDE2{[ac]}$PEPTIDE1,PEPTIDE2,2:R3-1:R2$$$V2.0)	52	56
CC(=O)NC[C@H](NC(=O)/C=C/C(=O)N[C@@H](C)C(=O)NCC(=O)N[C@@H](Cc1ccccc1)C(=O)O)C(=O)N[C@H](C(=O)N[C@H](C(=O)N[C@H](C(N)=O)C(C)C)C(C)C)c1ccccc1 (HELM PEPTIDE1{[C[C@H](NC(=O)/C=C/C(=O)[*:2])C(=O)NCC(=O)N[C@@H](Cc1ccccc1)C(=O)O].[O=C([C@H](CN[*:3])N[*:1])[*:2]].[Phg].V.V.[am]}|PEPTIDE2{[ac]}$PEPTIDE1,PEPTIDE2,2:R3-1:R2$$$V2.0)	20	36
CC(C)[C@H](NC(=O)[C@H](C)NC(=O)[C@H](Cc1ccccc1)NC(=O)[C@H](C)NC(=O)/C=C/C(=O)NCC(=O)NCC(=O)N[C@@H](Cc1ccccc1)C(=O)O)C(N)=O (HELM PEPTIDE1{[O=C(/C=C/C(=O)[*:2])NCC(=O)NCC(=O)N[C@@H](Cc1ccccc1)C(=O)O].A.F.A.V.[am]}$$$$V2.0)	44	45
CC(C)C[C@H](NC(=O)[C@H](Cc1ccccc1)NC(=O)[C@H](C)NC(=O)/C=C/C(=O)NCC(=O)NCC(=O)N[C@@H](Cc1ccccc1)C(=O)O)C(=O)N[C@H](C(N)=O)C(C)C (HELM PEPTIDE1{[O=C(/C=C/C(=O)[*:2])NCC(=O)NCC(=O)N[C@@H](Cc1ccccc1)C(=O)O].A.F.L.V.[am]}$$$$V2.0)	68	67
CC(C)[C@H](NC(=O)[C@@H](NC(=O)[C@H](Cc1ccccc1)NC(=O)[C@H](C)NC(=O)/C=C/C(=O)NCC(=O)NCC(=O)N[C@@H](Cc1ccccc1)C(=O)O)C(C)C)C(N)=O (HELM PEPTIDE1{[O=C(/C=C/C(=O)[*:2])NCC(=O)NCC(=O)N[C@@H](Cc1ccccc1)C(=O)O].A.F.V.V.[am]}$$$$V2.0)	27	48
CC[C@H](C)[C@H](NC(=O)[C@H](C)NC(=O)/C=C/C(=O)NCC(=O)NCC(=O)N[C@@H](Cc1ccccc1)C(=O)O)C(=O)N[C@@H](C)C(=O)N[C@H](C(N)=O)C(C)C (HELM PEPTIDE1{[O=C(/C=C/C(=O)[*:2])NCC(=O)NCC(=O)N[C@@H](Cc1ccccc1)C(=O)O].A.I.A.V.[am]}$$$$V2.0)	54	31
CC[C@H](C)[C@H](NC(=O)[C@H](C)NC(=O)/C=C/C(=O)NCC(=O)NCC(=O)N[C@@H](Cc1ccccc1)C(=O)O)C(=O)N[C@@H](CC(C)C)C(=O)N[C@H](C(N)=O)C(C)C (HELM PEPTIDE1{[O=C(/C=C/C(=O)[*:2])NCC(=O)NCC(=O)N[C@@H](Cc1ccccc1)C(=O)O].A.I.L.V.[am]}$$$$V2.0)	61	58
CC[C@H](C)[C@H](NC(=O)[C@H](C)NC(=O)/C=C/C(=O)NCC(=O)NCC(=O)N[C@@H](Cc1ccccc1)C(=O)O)C(=O)N[C@H](C(=O)N[C@H](C(N)=O)C(C)C)C(C)C (HELM PEPTIDE1{[O=C(/C=C/C(=O)[*:2])NCC(=O)NCC(=O)N[C@@H](Cc1ccccc1)C(=O)O].A.I.V.V.[am]}$$$$V2.0)	32	33
CC(C)C[C@H](NC(=O)[C@H](C)NC(=O)/C=C/C(=O)NCC(=O)NCC(=O)N[C@@H](Cc1ccccc1)C(=O)O)C(=O)N[C@@H](C)C(=O)N[C@H](C(N)=O)C(C)C (HELM PEPTIDE1{[O=C(/C=C/C(=O)[*:2])NCC(=O)NCC(=O)N[C@@H](Cc1ccccc1)C(=O)O].A.L.A.V.[am]}$$$$V2.0)	57	40
CC(C)C[C@H](NC(=O)[C@H](C)NC(=O)/C=C/C(=O)NCC(=O)NCC(=O)N[C@@H](Cc1ccccc1)C(=O)O)C(=O)N[C@H](C(=O)N[C@H](C(N)=O)C(C)C)C(C)C (HELM PEPTIDE1{[O=C(/C=C/C(=O)[*:2])NCC(=O)NCC(=O)N[C@@H](Cc1ccccc1)C(=O)O].A.L.V.V.[am]}$$$$V2.0)	29	55
CC(C)[C@H](NC(=O)[C@H](C)NC(=O)[C@@H](NC(=O)[C@H](C)NC(=O)/C=C/C(=O)NCC(=O)NCC(=O)N[C@@H](Cc1ccccc1)C(=O)O)C1CCCCC1)C(N)=O (HELM PEPTIDE1{[O=C(/C=C/C(=O)[*:2])NCC(=O)NCC(=O)N[C@@H](Cc1ccccc1)C(=O)O].A.[O=C([C@@H](N[*:1])C1CCCCC1)[*:2]].A.V.[am]}$$$$V2.0)	31	26
CC(C)C[C@H](NC(=O)[C@@H](NC(=O)[C@H](C)NC(=O)/C=C/C(=O)NCC(=O)NCC(=O)N[C@@H](Cc1ccccc1)C(=O)O)C1CCCCC1)C(=O)N[C@H](C(N)=O)C(C)C (HELM PEPTIDE1{[O=C(/C=C/C(=O)[*:2])NCC(=O)NCC(=O)N[C@@H](Cc1ccccc1)C(=O)O].A.[O=C([C@@H](N[*:1])C1CCCCC1)[*:2]].L.V.[am]}$$$$V2.0)	43	60
CC(C)[C@H](NC(=O)[C@@H](NC(=O)[C@@H](NC(=O)[C@H](C)NC(=O)/C=C/C(=O)NCC(=O)NCC(=O)N[C@@H](Cc1ccccc1)C(=O)O)C1CCCCC1)C(C)C)C(N)=O (HELM PEPTIDE1{[O=C(/C=C/C(=O)[*:2])NCC(=O)NCC(=O)N[C@@H](Cc1ccccc1)C(=O)O].A.[O=C([C@@H](N[*:1])C1CCCCC1)[*:2]].V.V.[am]}$$$$V2.0)	54	40
CC(C)[C@H](NC(=O)[C@H](C)NC(=O)[C@@H](NC(=O)[C@H](C)NC(=O)/C=C/C(=O)NCC(=O)NCC(=O)N[C@@H](Cc1ccccc1)C(=O)O)c1ccccc1)C(N)=O (HELM PEPTIDE1{[O=C(/C=C/C(=O)[*:2])NCC(=O)NCC(=O)N[C@@H](Cc1ccccc1)C(=O)O].A.[Phg].A.V.[am]}$$$$V2.0)	41	16
CC(C)C[C@H](NC(=O)[C@@H](NC(=O)[C@H](C)NC(=O)/C=C/C(=O)NCC(=O)NCC(=O)N[C@@H](Cc1ccccc1)C(=O)O)c1ccccc1)C(=O)N[C@H](C(N)=O)C(C)C (HELM PEPTIDE1{[O=C(/C=C/C(=O)[*:2])NCC(=O)NCC(=O)N[C@@H](Cc1ccccc1)C(=O)O].A.[Phg].L.V.[am]}$$$$V2.0)	53	54
